ChEMBL document CHEMBL1122125, “Synthesis and in vivo antitumor activity of potential 5-fluorouracil prodrugs” (1982)

How the values were obtained:
Assay type in all cases: functional
Mus musculus [1] = assay: Antitumor activity was determined for 7-day average percent weight change against P-388 leukemia in mice at a dose of 75 mg/kg
How it was run: (§1)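 Male B6D2F1J mice given 10⁶ P-388 cells ip on day 0, then treated ip once daily on days 1-4 (qd × 4), 5 mice per dose group. Compounds dosed in sterile saline, except one lipophilic thioether given in 10% Tween 80. Mice weighed on days 1 and 7; mean weight per mouse on day 1 and 7-day weight change reported in g and as percent.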

Mus musculus [2] = assay: Antitumor activity was determined for survival range of mice against P-388 leukemia in mice at a dose of 150 mg/kg
How it was run: (§2)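 Male B6D2F1J mice implanted ip with 10⁶ P-388 cells on day 0; test agents given ip on days 1–4 (qd × 4) in sterile saline, or in 10% Tween 80 for the lipophilic thioether. Groups of 5 treated mice, with 10–17 untreated controls per experiment. Mice weighed on days 1 and 7 to give the 7-day weight change in g and %. Survival recorded in days as median and range.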

Mus musculus [3] = assay: Antitumor activity was determined for survival range of mice against P-388 leukemia in mice at a dose of 85 mg/kg
How it was run: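 Male B6D2F1J mice, 5 per dose group, implanted ip with 10⁶ P-388 leukemia cells on day 0. Drug given ip daily on days 1-4 (qd × 4) in sterile saline, or in 10% Tween 80 for the butyl thioether. Survival range recorded in days. Untreated control groups had 10-17 animals per experiment. Mice weighed on days 1 and 7.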

Mus musculus [4] = assay: Antitumor activity was determined for survival range of mice against P-388 leukemia in mice at a dose of 600 mg/kg; how it was run: as §2
Mus musculus [5] = assay: Antitumor activity was determined for survival range of mice against P-388 leukemia in mice at a dose of 340 mg/kg; how it was run: as §2
Mus musculus [6] = assay: Antitumor activity was determined for 7-day average percent weight change against P-388 leukemia in mice at a dose of 170 mg/kg; how it was run: as §1
Mus musculus [7] = assay: Antitumor activity was determined for average weight on day 1 against P-388 leukemia in mice at a dose of 680 mg/kg
How it was run: (§3)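 Male B6D2F1J mice, groups of 5, inoculated ip with 10⁶ P-388 cells on day 0. Drug given ip on days 1-4 (qd × 4) in sterile saline, or in 10% Tween 80 for the poorly water-soluble thioether. Average weight per mouse recorded on day 1, with reweighing on day 7 for percent weight change. Untreated control groups had 10-17 animals per experiment.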

Mus musculus [8] = assay: Antitumor activity was determined for median survival of mice against P-388 leukemia in mice at a dose of 170 mg/kg; how it was run: as §2
Mus musculus [9] = assay: Antitumor activity was determined for average weight on day 1 against P-388 leukemia in mice at a dose of 600 mg/kg; how it was run: as §3
Mus musculus [10] = assay: Antitumor activity was determined for median survival of mice against P-388 leukemia in mice at a dose of 85 mg/kg; how it was run: as §2
Mus musculus [11] = assay: Antitumor activity was determined for median survival of mice against P-388 leukemia in mice at a dose of 600 mg/kg; how it was run: as §2
Mus musculus [12] = assay: Percent increase in life span against P-388 leukemia in mice was determined at a dose of 150 mg/kg; conditions: P388
How it was run: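 Male B6D2F1J mice, 5 per dose group, received 10⁶ P-388 cells ip on day 0. Dosing was ip qd × 4 on days 1-4 in sterile saline, or 10% Tween 80 for the butyl thioether. Median survival times of treated (T) and untreated control (C, 10-17 mice) groups were compared: %ILS = [(T/C) − 1]100. Weights taken on days 1 and 7.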

Mus musculus [13] = assay: Antitumor activity was determined for 7-day average percent weight change against P-388 leukemia in mice at a dose of 150 mg/kg; how it was run: as §1

CC[C@H]1OC(n2cc(F)c(=O)[nH]c2=O)[C@H](O)[C@@H]1O (stereo partly drawn)
Weight change (Mus musculus [1]): 9%
Survival range (Mus musculus [2]): 15
Survival range (Mus musculus [3]): 13
Survival range (Mus musculus [4]): 17
Survival range (Mus musculus [5]): 15
Weight change (Mus musculus [6]): 6%
Average weight (Mus musculus [7]): 25.8 g mouse-1
Survival median (Mus musculus [8]): 14
Average weight (Mus musculus [9]): 23.2 g mouse-1
Survival median (Mus musculus [10]): 13
Survival median (Mus musculus [11]): 18
ILS at 150 mg/kg (Mus musculus [12]): 54%
Weight change (Mus musculus [13]): 7%
